Data on twelve compounds can be found in ChEMBL document CHEMBL1148387, “DNA-targeted 1,2,4-benzotriazine 1,4-dioxides: potent analogues of the hypoxia-selective cytotoxin tirapazamine” (J Med Chem, 2004).

Where only a bound is given, the exact number is not on record here.

A short description of experiment [1]: Hypoxic cytotoxicity ratio was measured as IC50 aerobic/IC50 hypoxic. The format is functional. In a few lines:
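HT-29 cells, SRB proliferation assay with each compound run simultaneously under aerobic and hypoxic conditions; intraexperimental ratio IC50(aerobic)/IC50(hypoxic).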

For experiment [2], the system named is SCC-7. Put plainly: Concentration required to kill hypoxic mouse SCCVII cells in vitro. The format is functional. In a few lines: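 Mouse SCCVII tumour cells exposed to drug for 1 h under hypoxic (anoxic) conditions; clonogenic survival; C10 = concentration reducing plating efficiency to 10% of controls. Values corrected for interexperimental variation in hypoxia using TPZ internal standard: C10(calc) = C10(meas) × [C10(TPZ,mean)/C10(TPZ,meas)].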

Experiment [3] can be described thus: Hypoxic cytotoxicity ratio was measured as C10 aerobic/C10 hypoxic. The class given is functional. In a few lines: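 Mouse SCCVII cells, 1 h drug exposure under aerobic and hypoxic conditions in the same experiment, clonogenic survival; intraexperimental ratio C10(aerobic)/C10(hypoxic), C10 being the concentration giving 10% plating efficiency of controls.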

The test system of experiment [4] is HT-29. Kind of experiment: Concentration required to kill hypoxic HT-29 human colon carcinoma cells in vitro. The class given is functional, cell-based. In a few lines:
(§1)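 HT-29 cells tested simultaneously under oxic and hypoxic conditions in a 96-well SRB proliferation assay; TPZ internal control at front and back of assay (n = 2); 8-methyl-5-nitroquinoline second control confirming strict hypoxia. IC50 pooled from seven independent experiments as interexperimental means (mean ± SEM, n ≥ 2).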

Experiment [5] deals with SCC-7. Kind of experiment: Concentration required to kill aerobic mouse SCCVII cells in vitro. The format is functional. In a few lines: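 Mouse SCCVII tumour cells exposed to drug for 1 h under aerobic conditions; clonogenic survival read-out; C10 = concentration reducing plating efficiency to 10% of controls (one-log kill).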
The subject of experiment [6] is HT-29. Kind of experiment: Concentration required to kill aerobic HT-29 human colon carcinoma cells in vitro. The format is functional, cell-based. The gist of the method: as §1

Regarding `O=C(NCCNCCNc1n[n+]([O-])c2ccccc2[n+]1[O-])c1cccc2cc3ccccc3nc12`, the Ratio in experiment [1] is listed as 98.6; in experiment [3], 48.2. Further, the C10 in experiment [2] is 1.16 µM; in experiment [5], 56 µM. Besides, the IC50 was 79 nM in experiment [4] and 7.8 µM in experiment [6].
Turning to `Cc1cccc2nc3cccc(C(=O)NCCCN(C)CCCNc4n[n+]([O-])c5ccccc5[n+]4[O-])c3nc12`, the Ratio in experiment [1] stood at 31; in experiment [3], 21.1. The C10 in experiment [2] is 0.35 µM; in experiment [5] it was 7.4 µM. Also, the IC50 in experiment [4] came to 18 nM; in experiment [6], 0.56 µM.
With `CN(CCCNC(=O)c1cccc2ccc(-c3ccncc3)nc12)CCCNc1n[n+]([O-])c2ccccc2[n+]1[O-]`, the Ratio in experiment [1] is listed as 107; in experiment [3] it was 7.8. For the same compound, the C10 in experiment [2] came out at 1.79 µM; in experiment [5], 14 µM. The IC50 in experiment [4] was 110 nM; in experiment [6], 12 µM.
As to `O=C(NCCOCCNc1n[n+]([O-])c2ccccc2[n+]1[O-])c1cccc2cc3ccccc3nc12`, the Ratio in experiment [1] is 12.8; in experiment [3], 50.8. The figures for the C10 in experiment [2] and in experiment [5] were 12.4 µM and 630 µM, respectively. The figures for the IC50 in experiment [4] and in experiment [6] were 5700 nM and 72.5 µM, respectively.
Take `CN(CCNC(=O)c1cccc2cc3ccccc3nc12)CCNc1n[n+]([O-])c2ccccc2[n+]1[O-]`: the Ratio was determined as 87 in experiment [1] and 431 in experiment [3]. Further, the C10 in experiment [2] is 0.93 µM; in experiment [5] it was 400 µM. For the same compound, the IC50 in experiment [4] came out at 180 nM; in experiment [6] it was 15.7 µM.
`CN(CCCNC(=O)c1cccc2cccnc12)CCCNc1n[n+]([O-])c2ccccc2[n+]1[O-]`: the Ratio in experiment [1] is recorded as 61.2; in experiment [3] it was 13.9. The C10 is 6.5 µM in experiment [2] and 90 µM in experiment [5]. For the same compound, the results for the IC50 in experiment [4] and in experiment [6] were 590 nM and 36.3 µM, respectively.
Consider `CN(CCCNC(=O)c1cccc2nc3ccccc3nc12)CCCNc1n[n+]([O-])c2ccccc2[n+]1[O-]`, for which the Ratio in experiment [1] worked out at 4.9; in experiment [3], 8.8. Moreover, the results for the C10 in experiment [2] and in experiment [5] were 1.07 µM and 9.4 µM, respectively. The IC50 in experiment [4] amounted to 120 nM; in experiment [6], 0.59 µM.
With `Cc1cccc2cc3cccc(C(=O)NCCCN(C)CCCNc4n[n+]([O-])c5ccccc5[n+]4[O-])c3nc12`, the results for the Ratio in experiment [1] and in experiment [3] were 88.4 and >167, respectively. In addition, the C10 in experiment [2] is 0.18 µM; in experiment [5] it was >30 µM. In addition, the values for the IC50 in experiment [4] and in experiment [6] were 95 nM and 8.4 µM, respectively.
As for `CN(CCCNC(=O)c1cccc2cc3ccccc3nc12)CCCNc1n[n+]([O-])c2ccccc2[n+]1[O-]`, the Ratio in experiment [1] is 124; in experiment [3], 51.5. The C10 turned out to be 0.82 µM in experiment [2] and 42 µM in experiment [5]. The IC50 in experiment [4] is 43 nM; in experiment [6] it was 5.35 µM.
For `O=C(NCCCNCCCNc1n[n+]([O-])c2ccccc2[n+]1[O-])c1cccc2cc3ccccc3nc12`, the Ratio in experiment [1] is listed as 87.5; in experiment [3] it was 12.5. Further, the C10 in experiment [2] was found to be 0.51 µM; in experiment [5], 6.4 µM. Moreover, the figures for the IC50 in experiment [4] and in experiment [6] were 65 nM and 5.7 µM, respectively.
For the compound `[O-][n+]1nc(NCCCCCCNc2c3ccccc3nc3ccccc23)[n+]([O-])c2ccccc21`, the values for the Ratio in experiment [1] and in experiment [3] were 39.7 and 15.7, respectively. Further, the C10 was 0.61 µM in experiment [2] and 9.6 µM in experiment [5]. For the same compound, the IC50 in experiment [4] came out at 16 nM; in experiment [6], 0.62 µM.
For the compound `Nc1n[n+]([O-])c2ccccc2[n+]1[O-]` [TIRAPAZAMINE], the results for the Ratio in experiment [1] and in experiment [3] were 62 and 258, respectively. Further, the figures for the C10 in experiment [2] and in experiment [5] were 10.2 µM and 2644 µM, respectively. In addition, the figures for the 50% inhibitory concentration (IC50) in experiment [4] and in experiment [6] were 6200 nM and 387 µM, respectively.
